# Assay results reported in PubChem BioAssay.
# Calls of active or inactive are those of the source. Rule as the data show it, unless noted: active = inhibition above about 30%; inactive = the rest.
# What was measured:
# [1] = HUVEC growth inhibition – cell-based, human, primary screen (AID 575;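 active = viability at or below 30% in both replicate assays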;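 also: 100% = median of untreated cell wells with 0.1% DMSO on each plate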); settings: HUVEC proliferation, CellTiter-Glo luminescence, 72 h; at 10 µM; stronger effect = lower value
# Summary of the method: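 system = HUVEC primary cells | amount = 1250 cells/well | buffer or medium = supplemented EBM, 2% fetal bovine serum | dosing = single-point 10 µM, DMSO 0.1% final | times = 72 h compound incubation | detection = CTG luminescence | read-out = % viability relative to median vehicle-well signal on each plate | control set = vehicle and MePR control wells | format = collagen-coated 384-well format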
# [2] = growth inhibitors of H69AR lung tumor, primary screen, human, duplicate replicates (AID 580;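 active = viability at or under a set limit in both replicates, limit being median viability minus 3 SD, cut at about 48% in these data, passing the limit was not always enough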;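 also: 100% = mean luminescence of untreated wells and 0% = no signal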); settings: H69AR lung tumor cells viability, ATP luminescence, 72 h; at 10 µM; stronger effect = lower value
# [3] = reversal of MRP1-mediated doxorubicin resistance, pilot screen, H69AR cells, doxorubicin co-treatment (AID 601;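 active = viability loss from added drug above about 55%, and viability with drug at most 40%, in both replicates, limit read from the data, passing the limit was not always enough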); settings: CellTiter-Glo, 72 h, at 10 µM; for differential viability (reversal): stronger effect = higher value
# [4] = 384-well plate pilot, post-Golgi transport modulator project, inhibition of yeast transport mutant growth (AID 636; in the data active = inhibition above about 31%); settings: absorbance 615 nm, about 18 h, stronger effect = higher value
# [5] = growth suppression of yeast trafficking mutant, preliminary HTS, modulators of trafficking downstream of Golgi apparatus project, 1536-format plate, OD 615 nm (AID 637); settings: yeast transport mutant growth, absorbance 615 nm, 18 h; stronger effect = higher value
# [6] = H69AR cells + 2 uM doxorubicin, measured here: viability with 2 uM doxorubicin, stronger effect = lower value
# [7] = H69AR cells, compound alone cytotoxicity
Structure (SMILES),viability [1],viability [2],differential viability (reversal) ([3]; H69AR cells + 2 uM doxorubicin),"viability [3, 6]","viability [3, 7]",inhibition [4],inhibition [5]
Cc1cc(NC(=O)c2cc(-c3ccco3)on2)n(-c2ccccc2)n1,80.7% (inactive),106% (inactive),13% (inactive),92.6%,106%,-2.5% (inactive),1.9% (inactive)
CCOC(=O)c1cc2c(=O)n3cccc(C)c3nc2n(CCOC)c1=NC(=O)c1ccncc1,104% (inactive),82.6% (inactive),-10.1% (inactive),92.6%,82.6%,-4.13% (inactive),3.33% (inactive)
CCCN(CCC)c1nc2ccccc2n2c(C)nnc12,85.3% (inactive),81.1% (inactive),-4.65% (inactive),85.8%,81.1%,-1.45% (inactive),8.1% (inactive)
O=C(c1ccco1)N1CCN(CC(=O)N(C2CCCCC2)C2CCS(=O)(=O)C2)CC1 (stereo not drawn),94% (inactive),93.5% (inactive),-4.1% (inactive),97.6%,93.5%,-4.81% (inactive),-3.17% (inactive)
Cc1onc(-c2c(Cl)cccc2Cl)c1C(=O)NCCN1CCOCC1,94.9% (inactive),89.9% (inactive),-8.8% (inactive),98.7%,89.9%,-3.03% (inactive),1.43% (inactive)
COC(=O)c1[nH]c(C)c(/C(O)=C2\C(=O)C(=O)N(CCCN3CCOCC3)C2c2ccccn2)c1C (stereo not drawn),109% (inactive),104% (inactive),7.94% (inactive),96.1%,104%,-0.53% (inactive),-4.6% (inactive)
O=c1nc(N2CCCC2)nc(Nc2ccccc2)[nH]1,100% (inactive),83.7% (inactive),-3.31% (inactive),87%,83.7%,-2.47% (inactive),-4.92% (inactive)
COC(=O)Oc1c(Br)c(=O)oc2ccccc12,90.8% (inactive),83% (inactive),2.87% (inactive),80.1%,83%,-0.4% (inactive),-4.13% (inactive)
O=C(NC1CC2CCC1C2)C1COc2ccccc2O1 (stereo not drawn),100% (inactive),87.9% (inactive),4.5% (inactive),83.4%,87.9%,-3.55% (inactive),-2.38% (inactive)
O=C(Cc1cccs1)NCc1ccc(F)cc1,98% (inactive),99.6% (inactive),5.21% (inactive),94.4%,99.6%,-3.6% (inactive),3.33% (inactive)
CCOc1ccc(C(=O)Nc2cc(C)on2)cc1OCC,90.1% (inactive),89.9% (inactive),0.35% (inactive),89.6%,89.9%,-4.87% (inactive),3.17% (inactive)
Cc1ccccc1CN1CCN(CC(=O)NCc2ccco2)C1=O,101% (inactive),83% (inactive),-0.72% (inactive),83.7%,83%,-1.17% (inactive),4.92% (inactive)
COc1ccc(OC)c(S(=O)(=O)NCCO)c1,87.5% (inactive),95.2% (inactive),14.5% (inactive),80.7%,95.2%,-2.34% (inactive),6.35% (inactive)
CC(C)OC(=O)CSc1nnc(-c2ccc(O)cc2)n1Cc1ccccc1,109% (inactive),80.8% (inactive),-4.22% (inactive),85%,80.8%,-7.2% (inactive),-2.22% (inactive)
